Here are results for two sequences from PMC11617931 (Molecular Therapy. Nucleic Acids, 2024).

Bridge positions count the residues as written; N and C are the ends. Ends that are not written are not given here.

Assay [1] has as its system differentiated CF pHBECs cultured at ALI. The assay is classed as cell-based, human. Particulars: average of three replicates, first to last round; 1,000 vg/cell. In outline:
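Pooled T7 CX7C phage libraries were diluted in DPBS (no Ca2+/Mg2+) to 3.3 × 10^5 PFU/µL, giving 1,000 vg/cell, and applied to ALI-differentiated CF pHBECs pooled from seven donors (3.3 × 10^4 cells/insert). Incubation was 16 h at 37°C in round 1 and 1 h in round 5. Lysate was spun at 14,000 × g for 10 min and the supernatant titered by double-layer plaque assay. Output was pooled as input for the next round. Cout/Cin change was taken from three replicates, unpaired t test.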

Assay [2] deals with mucus-producing differentiated CF pHBECs cultured at ALI. In words: Validation of phage clone uptake by standard double-layer plaque assay. The assay is classed as cell-based, human. Particulars: Cout/Cin, 1 h, 37°C, n = 3. In outline:
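Clones were sequence-verified from BL21 E. coli plaques and amplified in liquid BL21 culture. Each clone (3.3 × 10^7 PFU in 100 µL DPBS) was applied apically to ALI-differentiated CF pHBECs for 1 h at 37°C. Cells were washed with elution buffer and DPBS, lysed with M-PER, and spun at 14,000 × g. Internalized phage in the supernatant were titered by double-layer plaque assay as Cout/Cin. Controls were peptide-less WT phage, naive library, and CPS phage.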

Setting [3] is: 3.3 × 10^7 PFU apical, p < 0.005.

With CXXXXXXXC (disulfide) [CX7C T7 library], the “increase in Cout/Cin after five rounds of selection” value in assay [1] was determined as 380 fold.
For the sequence “CTSTRKKQC (disulfide 1-9 (inferred)) [Clone C]”, the “uptake compared to insertless wild-type (WT) control and CPS control” value in assay [2] is on record as “significantly improved uptake”. Moreover, in assay [2] (3.3 × 10^7 PFU apical, p < 0.0005), the “improvement in uptake compared to naive library” value is reported as roughly 454 fold. Besides, in assay [2] (setting [3]), the “improvement in uptake compared to WT” value was 56 fold and the “improvement in uptake compared to clone CPS” value was found to be 50 fold.
